Measured values taken from ChEMBL document CHEMBL1137243, “Design, synthesis, and antifungal activities in vitro of novel tetrahydroisoquinoline compounds based on the structure of lanosterol 14alpha-demethylase (CYP51) of fungi” (2006).
Values after ≈ are worked out from the molar mass of the structure shown.

What was measured:
Type in all cases: functional
Candida albicans = assay: Antifungal activity against Candida albicans after 24 hrs
In short: (§1)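 Broth serial-dilution MIC in 96-well plates per NCCLS recommendations. Medium: RPMI 1640 buffered with 0.165 M MOPS. Strains were from ATCC or clinical isolates. Compounds were dissolved in DMSO and serially diluted in growth medium. Yeasts were incubated at 35 °C, read at 24 h for Candida and 72 h for C. neoformans. MIC is the lowest concentration giving ≥80% growth inhibition versus control (turbidity).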

Cryptococcus neoformans = assay: Antifungal activity against Cryptococcus neoformans after 72 hrs; in short: as §1
Candida parapsilosis = assay: Antifungal activity against Candida parapsilosis after 24 hrs; details: Lodderomyces parapsilosis; in short: as §1
Trichophyton rubrum = assay: Antifungal activity against Trichophyton rubrum after 7 days; details: 168 h
In short: (§2)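 Dermatophytes were tested by NCCLS-based broth serial dilution in 96-well plates. Medium: RPMI 1640 with 0.165 M MOPS. Isolates were from ATCC or clinical sources. Compounds in DMSO were serially diluted in medium. Incubation was at 28 °C with the read at 7 days. MIC is the lowest concentration giving ≥80% turbidity reduction relative to the growth control.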

Aspergillus fumigatus = assay: Antifungal activity against Aspergillus fumigatus after 7 days; details: 168 h
In short: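 Filamentous-fungus MIC was determined by serial dilution in 96-well plates per NCCLS, using RPMI 1640 buffered with 0.165 M MOPS. Strains were ATCC or clinical isolates. Compounds in DMSO were diluted in growth medium. Growth was read at 7 days. MIC is the lowest concentration producing ≥80% inhibition of turbidity compared with control.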

Microsporum canis = assay: Antifungal activity against Microsporum canis after 7 days; details: 168 h; in short: as §2

Row | Compound | MIC80 (Candida albicans) [µg/mL] | MIC80 (Cryptococcus neoformans) [µg/mL] | MIC80 (Candida parapsilosis) [µg/mL] | MIC80 (Trichophyton rubrum) [µg/mL] | MIC80 (Aspergillus fumigatus) [µg/mL] | MIC80 (Microsporum canis) [µg/mL]
1 | CCCCCCCCCCN1CCc2cc(O)c(O)cc2C1 | 100 (≈ 327 µM) | 3.12 (≈ 10.2 µM) | 12.5 (≈ 40.9 µM) | 3.12 (≈ 10.2 µM) | 50 (≈ 164 µM) | 12.5 (≈ 40.9 µM)
2 | CCCCCCCCCCCCN1CCc2cc(O)c(O)cc2C1 | 50 (≈ 150 µM) | 6.25 (≈ 18.7 µM) | 50 (≈ 150 µM) | 12.5 (≈ 37.5 µM) | 50 (≈ 150 µM) | 12.5 (≈ 37.5 µM)
3 | CCCCCCCCCCCCCCCCN1CCc2cc(O)c(O)cc2C1 | > 200 | 100 (≈ 257 µM) | 100 (≈ 257 µM) | 200 (≈ 513 µM) | 200 (≈ 513 µM) | > 200
4 | CCCCCCCCN1CCc2cc(O)c(O)cc2C1 | > 200 | 100 (≈ 360 µM) | 100 (≈ 360 µM) | 50 (≈ 180 µM) | > 200 | 50 (≈ 180 µM)
5 | CCCCCCN1CCc2cc(O)c(O)cc2C1 | > 200 | 100 (≈ 401 µM) | 100 (≈ 401 µM) | > 200 | > 200 | > 200
6 | CCCCCN1CCc2cc(O)c(O)cc2C1 | > 200 | 100 (≈ 425 µM) | 100 (≈ 425 µM) | > 200 | > 200 | > 200
7 | CCCCCCCN1CCc2cc(O)c(O)cc2C1 | > 200 | 100 (≈ 380 µM) | 100 (≈ 380 µM) | > 200 | > 200 | > 200
8 | CCCCCCCCCCCCCCN1CCc2cc(O)c(O)cc2C1 | 50 (≈ 138 µM) | 6.25 (≈ 17.3 µM) | 50 (≈ 138 µM) | 25 (≈ 69.1 µM) | > 200 | 12.5 (≈ 34.6 µM)
9 | CCCCCCCCCN1CCc2cc(O)c(O)cc2C1 | 200 (≈ 686 µM) | 25 (≈ 85.8 µM) | 25 (≈ 85.8 µM) | 12.5 (≈ 42.9 µM) | 200 (≈ 686 µM) | 50 (≈ 172 µM)
10 | OC(Cn1cncn1)(Cn1cncn1)c1ccc(F)cc1F [FLUCONAZOLE] | 1.56 (≈ 5.1 µM) | 6.25 (≈ 20.4 µM) | 50 (≈ 163 µM) | 25 (≈ 81.6 µM) | > 200 | 100 (≈ 327 µM)
